# Most compounds without a hit are left out; they make up all but 2.4% or so of the library.
# PGC1a acetyl inh: inhibitors of PGC1a acetylation signal, primary screen, cell-based, U2OS, AlphaScreen, inhibitor mode | AlphaScreen anti-acetyl-lysine; with virally co-expressed GCN5 acetyltransferase | inhibition, % at 15.6 µM | 350,000 tested, 0.17% active;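 active means every replicate shows inhibition of at least 40%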;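 further: 0% = neutral control wells and 100% = positive control wells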
# CASP6 VEID inh: human caspase-6 inhibitors, primary screen, biochemical, VEID-R110 fluorescence, single point, set 2 | 350,000 tested, 0.53% active | P55212 | purified caspase-6, Z-VEID-R110 cleavage fluorescence | inhibition, % at 12.5 µM;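 active means mean inhibition across replicates at least about 35%, with every replicate also reaching that limit, limit read from the data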;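 further: 0% = median of neutral control wells and 100% = no fluorescence left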
# Target sequence (P55212 24-179 limits assumed): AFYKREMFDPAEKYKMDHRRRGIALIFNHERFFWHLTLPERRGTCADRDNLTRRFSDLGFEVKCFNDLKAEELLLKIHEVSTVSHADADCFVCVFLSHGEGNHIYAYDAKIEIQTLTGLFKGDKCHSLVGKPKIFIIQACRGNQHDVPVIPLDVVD
# Target sequence (P55212 194-293 limits assumed): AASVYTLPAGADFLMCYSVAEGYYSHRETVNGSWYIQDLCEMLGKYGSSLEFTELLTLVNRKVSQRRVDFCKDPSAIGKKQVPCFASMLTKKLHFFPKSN
# ARNT-TACC3 inh: disruptors of ARNT/TACC3 protein interaction, primary screen, biochemical, AlphaScreen, single concentration; Transforming acidic coiled-coil-containing protein 3 (Homo sapiens), Q9Y6A5; AlphaScreen His-ARNT PAS-B/GST-TACC3 binding, luminescence; TACC3 fragment carries E629A point mutation; inhibition, % at 9.99 µM; 390,000 tested, 0.66% active; AID 623870, 2012;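 active means mean inhibition of replicates at least 50% and at least half of replicates each reaching 50%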;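 further: 0% = complete ARNT plus TACC3 wells and 100% = ARNT alone without TACC3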
# Ecoli rRNA inh: reduced GFP signal of wild-type E. coli, primary screen, bacterial rRNA inhibitor project, GFP/RFP fluorescence, OD600, single point. E. coli WT GFP vs humanized-ribosome RFP mutants, 24 h; hits give low values; DMSO median 0, no signal -100. GFP signal change (wild-type ribosome), % (test concentration not listed). 350,000 tested, 1.6% active. AID 720706, 2013;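 active means significant combined selectivity score with lowered wild-type GFP, culture density cut under 30%, mutant RFP and density less affected; inactive means any of these conditions unmet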
# S100A4 inh HTS: inhibitors of S100A4-myosin IIA peptide binding, primary screen, biochemical, fluorescence polarization, TAMRA-MyoIIA peptide; Protein S100-A4 (Homo sapiens), P26447; inhibition, % at 10.7 µM; 360,000 tested, 0.14% active; AID 652163, 2013;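 active means mean inhibition of at least 70% across replicates, with every replicate also reaching that level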
# Target sequence (P26447 whole entry, looked up): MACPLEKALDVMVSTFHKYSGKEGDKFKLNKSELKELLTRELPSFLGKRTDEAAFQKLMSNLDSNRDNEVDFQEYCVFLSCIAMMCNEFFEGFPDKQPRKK
#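 System – human S100A4 monomer protein, biochemical binding assay · Buffer or medium – Calcium-containing HEPES buffer, pH 7.2 · Timing – 5 min between mix addition and reading · Also added – TAMRA-labelled myosin IIA heavy-chain peptide probe, 5 nM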
# ERAP1 inh: human ERAP1 aminopeptidase inhibitors, primary screen, biochemical, single point, plate reader | 340,000 tested, 0.15% active | recombinant ERAP1, Leu-AMC fluorescence, 60 min | inhibition, % at 10.7 µM | Endoplasmic reticulum aminopeptidase 1 (Homo sapiens), Q9NZ08;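 active means mean replicate inhibition of at least 30%, or all replicates individually reaching that 30% level; inactive means mean below 30% and not every replicate reaching it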;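 further: 0% = neutral control wells and 100% = L-leucinethiol positive control wells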
# ARNT Alpha ctr-1: AlphaScreen signal interference compounds, dose response, artefact control for ARNT-TACC3 interaction inhibitor project, biochemical, luminescence, cherry-pick; 1,200 tested, 50% active; His-ARNT PASB-GST AlphaScreen artifact counter-screen; AID 651705, 2012; shares compounds with ARNT-TACC3 inh; AC50, µM (highest dose often 68 µM), for inactives: at the highest dose activity change, negative = signal decrease;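 active means every separate test run was called active for a drop in luminescence, with AC50 within twice the top valid dose, actives reach about 71 µM in these data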
# ARNT Alpha ctr-2: AlphaScreen signal interference by compounds, dose response, artefact control for ARNT/TACC3 disruptor project, biochemical, dual-tagged ARNT, dry powder; 45 tested, 70% active; shares compounds with ARNT-TACC3 inh; Dual-tagged His-ARNT PASB-GST AlphaScreen artifact counter-screen; AID 720564, 2013; AC50, µM;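 active means luminescence drop, with half-maximal potency fitted within twice the sample's top valid dose, cut at about 70 µM in these data; inactive means the rest, including signal moving the wrong way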
# Active calls of the source: *; ? = inconclusive; . = not tested or not shown; + = active, no number; [ ] = remark or other dose.
SMILES,PGC1a acetyl inh,CASP6 VEID inh,ARNT-TACC3 inh,Ecoli rRNA inh,S100A4 inh HTS,ERAP1 inh,ARNT Alpha ctr-1,others
O=C(CC1CC1)N1CC[C@@H]2[C@H]1c1cc(-c3cccc(F)c3)ccc1N[C@@H]2CO,4,1,5,-51,-17,1,.,
CN(Cc1ccccc1)CC(O)COc1ccc(CNCc2nccn2C)cc1 (stereo not drawn),-10,-29,63*,2,-5,-3,-16%,
CCCC(=O)Nc1ccc2c(c1)C(=O)N(C)[C@@H]1CC[C@@H](CC(=O)NCCc3ccccc3)O[C@H]1CO2,-4,.,.,2,.,.,.,
COc1cccc(C(=O)Oc2c(CN3CCOCC3)cc(Cl)c3cccnc23)c1,.,.,78*,.,.,.,58µM*,
O=C(C[C@@H]1CC[C@@H](NC(=O)c2ccccc2)[C@H](CO)O1)Nc1ccc(-c2ccccc2)cc1,8,-1,54*,-1,6,0,-8%[42 µM],
O=c1[nH][nH]c(=O)c2nc(Nc3ccccc3)ncc12,-3,-1,69*,3,-3,0,-17%,
O=C(/C=C/Nc1ccccc1C(=O)O)c1cccs1,.,.,-12,.,.,.,.,
CSCCC(=O)Nc1nc(-c2ccccn2)cs1,.,2,58*,-29*,1,3,71µM*,
Cc1ccc(S(=O)(=O)N(C)C[C@H]2Oc3ccc(NC(=O)Cn4cnnn4)cc3C(=O)N([C@H](C)CO)C[C@@H]2C)cc1,-1,-1,-6,2,?,-2,.,
COc1cc2c(cc1OC)-c1cc(Nc3cccc(C)c3)nc(=O)n1CC2,1,1,53*,10,3,4,0%,
COc1ccc(OC)c(NC(=O)COC(=O)Cn2nnc(-c3ccccc3)n2)c1,3,-2,+,5,-8,2,1%,
COc1ccc(NC(=O)N[C@@H]2CC[C@H](CCn3cc(-c4ccccn4)nn3)O[C@@H]2CO)cc1,-9,-2,63*,-2,4,1,51µM*,
COc1ccc2c(=O)c(C(=O)NCc3ccccc3)c[nH]c2c1,.,-1,3,-2,3,4,.,
C/C(=N/NC(=O)c1ccncc1)c1cc2ccc(O)cc2oc1=O,.,-3,57*,-4,-15,-146,-8%,
CCC(=O)N1CC2(C1)[C@H](c1ccc(-c3cccc(F)c3)cc1)[C@@H](CO)N2CC1CC1,-25,-3,.,-6,-7,1,.,
Cc1cccc(C(=O)Nc2nnc(-c3cccnc3)o2)c1,-2,.,59*,-50,-4,-5,-35%,
COC(=O)C[C@@H]1C[C@H]2c3cc(N(C)C)ccc3O[C@H]2[C@@H](CO)O1,13,0,67*,5,33,1,-5%[42 µM],
CCOc1ccccc1C(=O)OCC(=O)Nc1nnc(-c2ccccc2)o1,7,1,54*,-48,1,2,-31%,
O=C(Nc1nnc(C2CC2)o1)c1ccc(S(=O)(=O)N2CCCCC2)cc1,.,-1,51*,-38,-6,3,-38%,
CN1CCN(C(c2ccc(F)cc2)c2ccc3cccnc3c2O)CC1 (stereo not drawn),1,.,8,.,.,.,.,
COc1cc(/C=N/NC(=O)C(=O)Nc2ccccn2)ccc1O,.,.,-5,.,.,.,.,
c1ccc(-c2cccc(CNc3nc(-c4ccccn4)nnc3-c3ccccc3)c2)cc1,.,.,.,.,.,.,7.1µM*,
CCOC(=O)OC[C@@H]1[C@@H]2NC(=O)N(C)[C@@]1(CO)Oc1ccccc12,8,-1,.,.,-15,-1,.,
c1ccc(-c2nc3ccccc3[nH]2)nc1,5,2,59*,9,-5,13,-16%,
CO[C@@H]1CN(C)C(=O)c2cc(NC(C)=O)ccc2OC[C@H](C)N(Cc2cccc(F)c2)C[C@H]1C,-2,2,10,-5,2,1,.,
SMILES,PGC1a acetyl inh,CASP6 VEID inh,ARNT-TACC3 inh,Ecoli rRNA inh,S100A4 inh HTS,ERAP1 inh,ARNT Alpha ctr-1,others
O=C(O)COc1ccccc1/C=N/NC(=O)c1cccc(S(=O)(=O)Nc2cccc(Cl)c2)c1,-20,10,52*,-10,2,-1,71µM*,
O=C(NCCCn1ccnc1)C(=O)NCC(c1ccco1)N1CCN(c2ccc(F)cc2)CC1 (stereo not drawn),0,-26,59*,-7,-3,-3,-15%,
CCOC(=O)C(C#N)=C1CCN(Cc2ccccc2)CC1,-13,-1,-7,4,-1,-2,.,
Cc1sc2nc(N3CCOCC3)[nH]c(=O)c2c1-c1ccccc1,.,1,-7,3,-5,0,.,
C[C@@H]1CN([C@H](C)CO)C(=O)c2cc(NS(C)(=O)=O)ccc2O[C@@H](C)CCCCO[C@@H]1CN(C)Cc1ccc(C(=O)O)cc1,-1,2,0,3,11,3,.,
O=C(CSc1ccc(-c2ccccn2)nn1)c1ccccc1,-25,-4,75*,-30,0,0,15µM*,
C/C=C/c1ccc([C@H]2[C@H]3CN(C(=O)Nc4ccccc4F)CCCCN3[C@H]2CO)cc1,3,-4,2,0,1,3,.,
Cc1ccc(C2CC2c2n[nH]c(=S)n2-c2ccc(C)cc2)cc1 (stereo not drawn),12,6,-3,-53,-1,1,.,
CC1CCN(S(=O)(=O)c2ccc(C(=O)Nc3nnc(C4CC4)o3)cc2)CC1,.,-2,43,-51,-5,1,.,ARNT Alpha ctr-2=>136
